“Also recorded” adds a separate entry of the source.
Legend:
[1] = test system: HIV-1 FSS RNA; test: SPR binding to immobilised HIV-1 FSS RNA; settings: for ka / kd: SPR, 1:1 Langmuir fit, average of four curves
[2] = test system: HIV-1 FSS RNA; test: Competitive SPR assay with excess yeast tRNA in solution; type: binding
How it was run: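 Streptavidin was coupled by EDC/NHS onto a CM5 chip, then ethanolamine-blocked; about 2000 RU of biotinylated HIV-1 FSS RNA (refolded 3 min at 75 °C in HBS, pH 7.4) was captured on one flow cell. Analyte was injected with or without excess bulk yeast tRNA at 80 μL/min for 1 min in HBS. At least two injections per condition.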

[3] = test system: p160 Gag-Pol; settings: earlier work; cited from earlier work
[4] = test system: pseudotyped HIV; settings: earlier work; cited from earlier work
[5] = test system: HIV-1 AD.MDR01; settings: patient-derived strain; cited from earlier work
[6] = test system: HIV IIIB; settings: earlier work; cited from earlier work
[7] = test system: hairpin derived from BDNF; test: Competition dialysis, BDNF mRNA hairpin; type: binding, human; settings: 2.0 μM compound, 2.5 μM RNA, 36 hours
How it was run: (§1)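 RNA hairpins refolded at 2.5 μM in PBS with 1 mM EDTA (3 min 25 °C, 3 min 90 °C, 5 min 27 °C). Duplicate dialysis tubes (MWCO 3500) of RNA, plus an RNA-free control, dialysed 36 h against 2.0 μM test compound in PBS. Bound compound released with 1% Triton X-100 (final). Total compound per tube quantified by HPLC against a calibration curve.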

[8] = test system: IRF5 RNA; test: Competition dialysis, IRF5 mRNA hairpin; type: binding, human; settings: 2.0 μM compound, 2.5 μM RNA, 36 hours
How it was run: as §1

[9] = test system: HIV-1 FSS RNA; test: Competition dialysis, HIV-1 FSS hairpin; type: binding; settings: 2.0 μM compound, 2.5 μM RNA, 36 hours, 8 competing human hairpins
How it was run: as §1

[10] = test system: HEK293FT cells; test: WST-1 cytotoxicity assay; type: cell-based; settings: 24 hours

Work on `CCc1nc2ccccc2cc1C(=O)N(C)[C@@H](CCn1cc(C[C@@H](C(=O)N2CCC[C@H]2C(=O)N(C)[C@@H](Cc2ccccc2)C(N)=O)N(C)C(=O)c2cc3ccccc3nc2CC)nn1)C(=O)N1CCC[C@H]1C(=O)N(C)[C@@H](Cc1ccccc1)C(N)=O` [Compound 8] yielded a ka [1] of 1690 M⁻¹ s⁻¹ and a kd [1] of 0.0207 s⁻¹.

In the case of `NC[C@@H]1O[C@H](O[C@H]2[C@@H](O)[C@H](O[C@@H]3[C@@H](O)[C@H](N)C[C@H](N)[C@H]3O[C@H]3O[C@H](CN)[C@@H](O)[C@H](O)[C@H]3N)O[C@@H]2CO)[C@H](N)[C@@H](O)[C@@H]1O` [Neomycin, neomycin, reference compound], the “SPR signal for HIV-1 FSS binding with tRNA” value ([2]; 30 μM tRNA, 3-fold excess relative to neomycin) is reported as “completely ablated”.

With `CCc1nc2ccccc2cc1C(=O)N(C)[C@@H](CCn1cc(C[C@@H](C(=O)N2C[C@H](O)C[C@H]2C(=O)N(C)[C@@H](Cc2ccccc2)C(=O)NCCCN)N(C)C(=O)c2cc3ccccc3nc2CC)nn1)C(=O)N1C[C@H](O)C[C@H]1C(=O)N(C)[C@@H](Cc1ccccc1)C(=O)NCCCN` [Compound 5] the ka [1] was 14900 M⁻¹ s⁻¹ and the kd [1] was 0.0068 s⁻¹.

For `CN(C(=O)c1cnc2ccccc2c1)[C@@H](CCn1cc(C[C@@H](C(=O)N2C[C@H](O)C[C@H]2C(=O)N(C)[C@@H](Cc2ccccc2)C(N)=O)N(C)C(=O)c2cnc3ccccc3c2)nn1)C(=O)N1C[C@H](O)C[C@H]1C(=O)N(C)[C@@H](Cc1ccccc1)C(N)=O` [Compound 10], the “fold difference in KD between 10 and 6” value ([1]; KD ratio 10 versus 6) was 23 fold, the ka [1] was 4090 M⁻¹ s⁻¹ and the kd [1] was 0.00541 s⁻¹.

Work on `CN(C(=O)c1cnc2ccccc2c1)[C@@H](CCn1cc(C[C@@H](C(=O)N2C[C@H](O)C[C@H]2C(=O)N(C)[C@@H](Cc2ccccc2)C(=O)NCCCN)N(C)C(=O)c2cnc3ccccc3c2)nn1)C(=O)N1C[C@H](O)C[C@H]1C(=O)N(C)[C@@H](Cc1ccccc1)C(=O)NCCCN` [Compound 7] yielded a ka [1] of 67400 M⁻¹ s⁻¹ and a kd [1] of 0.00542 s⁻¹.

In the case of `CCc1nc2cc3ccccc3cc2cc1C(=O)N[C@@H](C/C=C\C[C@H](NC(=O)c1cc2cc3ccccc3cc2nc1CC)C(=O)N1CCC[C@H]1C(=O)N[C@@H](Cc1ccccc1)C(=O)NCCCN)C(=O)N1CCC[C@H]1C(=O)N[C@@H](Cc1ccccc1)C(=O)NCCCN` [Compound 2], the “p160 Gag-Pol level in virus (Western blot)” value [3] is given as “concentration-dependent increases in p160 Gag-Pol” and the “effect on pseudotyped HIV” value [4] is given as “inhibited both production and infectivity”.

For `CCc1nc2cc3ccccc3cc2cc1C(=O)N(C)[C@@H](CCn1cc(C[C@@H](C(=O)N2CCC[C@H]2C(=O)N(C)[C@@H](Cc2ccccc2)C(=O)NCCCN)N(C)C(=O)c2cc3cc4ccccc4cc3nc2CC)nn1)C(=O)N1CCC[C@H]1C(=O)N(C)[C@@H](Cc1ccccc1)C(=O)NCCCN` [Compound 3], the “inhibition of multidrug resistant strain” value [5] is listed as “inhibited”, the “inhibition of laboratory strain HIV-1 IIIB” value [6] is listed as “inhibited” and the “p160 Gag-Pol level in virus (Western blot)” value [3] is listed as “concentration-dependent increases in p160 Gag-Pol”. For the same compound, the “effect on pseudotyped HIV” value [4] was “inhibited both production and infectivity”, the ka [1] was 190000 M⁻¹ s⁻¹ and the kd [1] was 0.003 s⁻¹.

With `CN(C(=O)c1cnc2ccccc2c1)[C@@H](CCn1cc(C[C@@H](C(=O)N2CCC[C@H]2C(=O)N(C)[C@@H](Cc2ccccc2)C(=O)NCCCN)N(C)C(=O)c2cnc3ccccc3c2)nn1)C(=O)N1CCC[C@H]1C(=O)N(C)[C@@H](Cc1ccccc1)C(=O)NCCCN` [Compound 6] the “binding in competition dialysis” value [7] was “appreciably bound”, the “binding in competition dialysis” value [8] was “appreciably bound” and the “change of binding constant with versus without excess tRNA” value ([2]; SPR traces with and without excess tRNA) was “within statistical error; also recorded: little impact on binding”. For the same compound, the “fold lower affinity for the FSS than compound 3” value ([1]; KD ratio versus 3) was 4 fold, the ka [1] was 56600 M⁻¹ s⁻¹ and the kd [1] was 0.00226 s⁻¹. The “binding among hairpins in competition dialysis” value [9] was “preferentially binds to HIV-1 FSS”.

For `CCc1nc2ccccc2cc1C(=O)N(C)[C@@H](CCn1cc(C[C@@H](C(=O)N2CCC[C@H]2C(=O)N(C)[C@@H](Cc2ccccc2)C(=O)NCCCN)N(C)C(=O)c2cc3ccccc3nc2CC)nn1)C(=O)N1CCC[C@H]1C(=O)N(C)[C@@H](Cc1ccccc1)C(=O)NCCCN` [Compound 4], the “effect on cellular metabolism (WST-1)” value [10] was “significant effects below a concentration of 40 micromolar”, the ka [1] was 64900 M⁻¹ s⁻¹ and the kd [1] was 0.0237 s⁻¹.
